Measurements from different studies.
Compare with care: the assays were run in different laboratories.

SMILES	cell line	assay	conditions	IC50
NCC(=O)O	HFF	cell growth or viability, MTT	48 h	252 µM
COc1ccc(C=CC(=O)c2cccc([N+](=O)[O-])c2)cc1OC	J774	cell growth or viability, MTT	24 h	25 µg/mL
CC(C)C[C@H](NC(=O)[C@H](Cc1ccccc1)NC(=O)c1cnccn1)B(O)O	SNU1	cell growth or viability, ATP luminescence	–	0.014 µM
O=C(N/N=C/c1c(O)ccc2ccccc12)c1cc(-c2ccc3ccccc3c2)n[nH]1	UACC-903	cell growth or viability, MTS	24 h	19.5 µM
Cc1oc2cc(OC(=O)c3ccco3)ccc2c(=O)c1-c1ccccc1	human Neutrophil	cell migration, inhibitor	–	0.88 µM
Cc1cc(=O)oc2ccc(-c3cc(-c4cccs4)nc(N)n3)c(O)c12	KB	cell growth or viability, MTT	72 h	> 128 µg/mL
Oc1ccc(Nc2nc(-c3ccc(Cl)cc3)cs2)cc1	UACC-903	cell growth or viability, MTS	24 h	> 100 µM
CCCCCC/C=C1\CC2C=CC=CC1C2C1CCCCC1=O (centres unmarked)	U-937	cell growth or viability, flow cytometry	–	0.034 µM
Cc1cc(=O)oc2ccc(-c3cc(-c4ccccc4)nc(N)n3)c(O)c12	KB	cell growth or viability, MTT	72 h	> 128 µg/mL
COc1cc(Nc2nccc(-c3cnn4nc(OC)ccc34)n2)cc(C(F)(F)F)c1	SNU1	cell growth or viability, ATP luminescence	–	0.19 µM
COc1cc(O)c(CC=C(C)C)c(O)c1C(=O)/C=C/c1ccc(O)cc1	J774	cell growth or viability, resazurin	48 h	60.8 µM
O=C(Oc1ccc2c(=O)c(-c3ccccc3)c(C(F)(F)F)oc2c1)c1cccs1	human Neutrophil	cell migration, inhibitor	–	0.64 µM
COC(=O)CCC1=CC2C=CC=CC1C2C1CCCCC1=O (centres unmarked)	U-937	cell growth or viability, flow cytometry	–	0.171 µM
CCc1c2c(nc3ccc(OC(=O)N4CCC(N5CCCCC5)CC4)cc13)-c1cc3c(c(=O)n1C2)COC(=O)[C@]3(O)CC	KB	cell growth or viability, SRB	72 h	9.8 µM
COc1cc(OC)c(/C=C/S(=O)(=O)Nc2ccc(OC)c(N)c2)c(OC)c1	RF48	cell growth or viability, trypan blue	96 h	0.004 µM
CCCCC1=CC2C=CC=CC1C2C1CCCCC1=O (centres unmarked)	U-937	cell growth or viability, flow cytometry	–	0.035 µM
COc1ccccc1-c1c(C)oc2cc(OC(=O)c3cccs3)ccc2c1=O	human Neutrophil	cell migration, inhibitor	–	0.32 µM
N#CCCCC1=CC2C=CC=CC1C2C1CCCCC1=O (centres unmarked)	U-937	cell growth or viability, flow cytometry	–	0.074 µM
CCc1cc2c(=O)c(-c3nc4ccccc4n3C)c(C)oc2cc1OC(C)=O	human Neutrophil	cell migration, inhibitor	–	0.027 µM
Cc1cc(=O)oc2ccc(-c3cc(-c4cccc([N+](=O)[O-])c4)nc(N)n3)c(O)c12	KB	cell growth or viability, MTT	72 h	63.6 µg/mL
